Experiments:
PC-3 = assay: Cytotoxicity against human PC3 cells; assay type: functional
OVCAR-3 = assay: Cytotoxicity against human OVCAR3 cells; assay type: functional
RXF 393 = assay: Cytotoxicity against human RXF393 cells; assay type: functional
[1] = Cytotoxicity against human NCI-ADR-RES cells; assay type: functional
HOP-92 = assay: Cytotoxicity against human HOP92 cells; assay type: functional
CAKI-1 = assay: Cytotoxicity against human Caki1 cells; assay type: functional
T47D = assay: Cytotoxicity against human T47D cells; assay type: functional
SNB-75 = assay: Cytotoxicity against human SNB75 cells; assay type: functional
TK-10 = assay: Cytotoxicity against human TK10 cells; assay type: functional
COLO 205 = assay: Cytotoxicity against human COLO205 cells; assay type: functional
MOLT-4 = assay: Cytotoxicity against human MOLT4 cells; assay type: functional
SK-OV-3 = assay: Cytotoxicity against human SKOV3 cells; assay type: functional
MDA-MB-468 = assay: Cytotoxicity against human MDA-MB-468 cells; assay type: functional
SF-295 = assay: Cytotoxicity against human SF295 cells; assay type: functional
IGROV-1 = assay: Cytotoxicity against human IGROV1 cells; assay type: functional
HL-60(TB) = assay: Cytotoxicity against human HL-60(TB) cells; assay type: functional
A498 = assay: Cytotoxicity against human A498 cells; assay type: functional
786-0 = assay: Cytotoxicity against human 786-0 cells; assay type: functional
[2] = Cytotoxicity against human EKVX cells; assay type: functional
NCI-H460 = assay: Cytotoxicity against human NCI-H460 cells; assay type: functional
KM12 = assay: Cytotoxicity against human KM12 cells; assay type: functional
SF-268 = assay: Cytotoxicity against human SF268 cells; assay type: functional
LOX IMVI = assay: Cytotoxicity against human LOXIMVI cells; assay type: functional
OVCAR-5 = assay: Cytotoxicity against human OVCAR5 cells; assay type: functional
MCF7 = assay: Cytotoxicity against human MCF7 cells; assay type: functional
BT-549 = assay: Cytotoxicity against human BT549 cells; assay type: functional
ACHN = assay: Cytotoxicity against human ACHN cells; assay type: functional
SK-MEL-5 = assay: Cytotoxicity against human SK-MEL-5 cells; assay type: functional
MDA-MB-231 = assay: Cytotoxicity against human MDA-MB-231 cells; assay type: functional
U-251 = assay: Cytotoxicity against human U251 cells; assay type: functional
CCRF-CEM = assay: Cytotoxicity against human CCRF-CEM cells; assay type: functional
HT-29 = assay: Cytotoxicity against human HT-29 cells; assay type: functional
M14 = assay: Cytotoxicity against human M14 cells; assay type: functional
OVCAR-8 = assay: Cytotoxicity against human OVCAR8 cells; assay type: functional
SW-620 = assay: Cytotoxicity against human SW620 cells; assay type: functional
NCI-H226 = assay: Cytotoxicity against human NCI-H226 cells; assay type: functional
UACC-62 = assay: Cytotoxicity against human UACC62 cells; assay type: functional
SF-539 = assay: Cytotoxicity against human SF539 cells; assay type: functional
MDA-MB-435 = assay: Cytotoxicity against human MDA-MB-435 cells; assay type: functional
UACC-257 = assay: Cytotoxicity against human UACC257 cells; assay type: functional
SR = assay: Cytotoxicity against human SR cells; assay type: functional
A549 = assay: Cytotoxicity against human A549 cells; assay type: functional
SN12C = assay: Cytotoxicity against human SN12C cells; assay type: functional
NCI-H23 = assay: Cytotoxicity against human NCI-H23 cells; assay type: functional
HCC 2998 = assay: Cytotoxicity against human HCC2998 cells; assay type: functional
RPMI-8226 = assay: Cytotoxicity against human RPMI8226 cells; assay type: functional
[3] = Cytotoxicity against human Hs578T cells; assay type: functional; settings: Hs-578T
SK-MEL-2 = assay: Cytotoxicity against human SK-MEL-2 cells; assay type: functional
Steryl-sulfatase [4] = target: T1, Steryl-sulfatase (Homo sapiens, UniProt P08842); assay: Inhibition of STS (unknown origin) using 4-MUS as substrate measured over 10 mins by fluorescence assay
T1 sequence (P08842 whole entry): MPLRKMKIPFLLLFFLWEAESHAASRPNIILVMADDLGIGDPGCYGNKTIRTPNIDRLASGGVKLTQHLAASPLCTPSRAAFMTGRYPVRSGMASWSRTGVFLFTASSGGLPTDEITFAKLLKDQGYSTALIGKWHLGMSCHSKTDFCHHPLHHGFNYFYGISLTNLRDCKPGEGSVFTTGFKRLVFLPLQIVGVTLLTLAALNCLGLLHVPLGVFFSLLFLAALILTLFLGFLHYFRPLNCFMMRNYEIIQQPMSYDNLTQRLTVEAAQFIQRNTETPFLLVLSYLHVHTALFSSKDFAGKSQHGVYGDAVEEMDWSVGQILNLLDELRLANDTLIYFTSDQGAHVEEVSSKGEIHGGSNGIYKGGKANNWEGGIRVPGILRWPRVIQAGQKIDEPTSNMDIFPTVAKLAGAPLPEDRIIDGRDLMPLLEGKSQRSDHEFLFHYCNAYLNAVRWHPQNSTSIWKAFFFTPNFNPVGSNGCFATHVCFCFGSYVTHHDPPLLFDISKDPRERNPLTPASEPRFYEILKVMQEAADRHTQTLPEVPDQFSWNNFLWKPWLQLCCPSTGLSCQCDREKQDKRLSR
Summary of the method: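 Purified STS (10 nM final) in 0.1 M Tris-HCl pH 7.0 containing Triton X-100, 4-MUS 200 µM final, and inhibitor at eleven concentrations (5 nM–5 µM). Ex 360/em 460 fluorescence read over 10 min at 24 °C, in quadruplicate, with no-enzyme controls. Vi/V0 from initial rates fit to a slope-factor equation. For tight binders, Ki app is the y-intercept of IC50 vs [E] (10–80 nM).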

Steryl-sulfatase [5] = target: T1, Steryl-sulfatase; assay: Reversible inhibition of STS (unknown origin) using 4-MUS as substrate measured over 10 mins by fluorescence assay; settings: read-out: Ki(app)
Summary of the method: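 Purified STS at 10 nM final with 200 µM 4-MUS in 0.1 M Tris-HCl pH 7.0 (enzyme stock contained Triton X-100). Eleven inhibitor levels, 5 nM–5 µM, were added from DMSO/buffer. 4-Methylumbelliferone fluorescence (ex 360, em 460 nm) was followed for 10 min at 24 °C, in quadruplicate, with no-enzyme controls. Vi/V0 initial rates were fitted for IC50. K_i^app was the IC50-vs-[E]T intercept at 10–80 nM STS.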

## C[C@]12CC[C@@H]3c4ccc(O)cc4CC[C@H]3[C@@H]1CC[C@@H]2NS(=O)(=O)c1cccc(Br)c1
PC-3
  GI50: 1 µM
OVCAR-3
  GI50: 1 µM
RXF 393
  GI50: 1 µM
[1]
  GI50: 1 µM
HOP-92
  GI50: 1 µM
CAKI-1
  GI50: 1 µM
T47D
  GI50: 5 µM
SNB-75
  GI50: 1 µM
TK-10
  GI50: 1 µM
COLO 205
  GI50: 1 µM
MOLT-4
  GI50: 1 µM
SK-OV-3
  GI50: 1 µM
MDA-MB-468
  GI50: 2.4 µM
SF-295
  GI50: 1 µM
IGROV-1
  GI50: 1 µM
HL-60(TB)
  GI50: 1 µM
A498
  GI50: 1 µM
786-0
  GI50: 1 µM
[2]
  GI50: 1 µM
NCI-H460
  GI50: 1 µM
KM12
  GI50: 1 µM
SF-268
  GI50: 1 µM
LOX IMVI
  GI50: 1 µM
OVCAR-5
  GI50: 1 µM
MCF7
  GI50: 3.7 µM
BT-549
  GI50: 3.1 µM
ACHN
  GI50: 1 µM
SK-MEL-5
  GI50: 1 µM
MDA-MB-231
  GI50: 3.9 µM
U-251
  GI50: 1 µM
CCRF-CEM
  GI50: 1 µM
HT-29
  GI50: 1 µM
M14
  GI50: 1 µM
OVCAR-8
  GI50: 1 µM
SW-620
  GI50: 1 µM
NCI-H226
  GI50: 1 µM
UACC-62
  GI50: 1 µM
SF-539
  GI50: 1 µM
MDA-MB-435
  GI50: 1 µM
UACC-257
  GI50: 1 µM
SR
  GI50: 1 µM
A549
  GI50: 1 µM
SN12C
  GI50: 1 µM
NCI-H23
  GI50: 1 µM
HCC 2998
  GI50: 1 µM
RPMI-8226
  GI50: 1 µM
[3]
  GI50: 4 µM
SK-MEL-2
  GI50: 1 µM

## C[C@]12CC[C@@H]3c4ccc(O)cc4CC[C@H]3[C@@H]1CC[C@@H]2NS(=O)(=O)c1cccc(C(F)(F)F)c1
PC-3
  GI50: 1 µM
OVCAR-3
  GI50: 1 µM
RXF 393
  GI50: 1 µM
[1]
  GI50: 1 µM
HOP-92
  GI50: 1 µM
CAKI-1
  GI50: 1 µM
T47D
  GI50: 3.7 µM
SNB-75
  GI50: 1 µM
TK-10
  GI50: 1 µM
COLO 205
  GI50: 1 µM
MOLT-4
  GI50: 1 µM
SK-OV-3
  GI50: 1 µM
MDA-MB-468
  GI50: 4.1 µM
SF-295
  GI50: 1 µM
IGROV-1
  GI50: 1 µM
HL-60(TB)
  GI50: 1 µM
A498
  GI50: 1 µM
786-0
  GI50: 1 µM
[2]
  GI50: 1 µM
NCI-H460
  GI50: 1 µM
KM12
  GI50: 1 µM
SF-268
  GI50: 1 µM
LOX IMVI
  GI50: 1 µM
OVCAR-5
  GI50: 1 µM
MCF7
  GI50: 2.7 µM
BT-549
  GI50: 2.7 µM
ACHN
  GI50: 1 µM
SK-MEL-5
  GI50: 1 µM
MDA-MB-231
  GI50: 2.4 µM
U-251
  GI50: 1 µM
CCRF-CEM
  GI50: 1 µM
HT-29
  GI50: 1 µM
M14
  GI50: 1 µM
OVCAR-8
  GI50: 1 µM
SW-620
  GI50: 1 µM
NCI-H226
  GI50: 1 µM
UACC-62
  GI50: 1 µM
SF-539
  GI50: 1 µM
MDA-MB-435
  GI50: 1 µM
UACC-257
  GI50: 1 µM
SR
  GI50: 1 µM
A549
  GI50: 1 µM
SN12C
  GI50: 1 µM
NCI-H23
  GI50: 1 µM
HCC 2998
  GI50: 1 µM
RPMI-8226
  GI50: 1 µM
[3]
  GI50: 3.2 µM
SK-MEL-2
  GI50: 1 µM

## CC(C)(C)c1ccc(S(=O)(=O)N[C@H]2CC[C@H]3[C@@H]4CCc5c(ccc(O)c5[N+](=O)[O-])[C@H]4CC[C@]23C)cc1
Steryl-sulfatase [4]
  IC50: 0.008 µM

## C[C@]12CC[C@@H]3c4ccc(O)c(F)c4CC[C@H]3[C@@H]1CC[C@@H]2NS(=O)(=O)c1cccc(C(F)(F)F)c1
Steryl-sulfatase [5]
  Ki: 0.0025 µM

## C[C@]12CC[C@@H]3c4ccc(O)c([N+](=O)[O-])c4CC[C@H]3[C@@H]1CC[C@@H]2NS(=O)(=O)c1cccc(C(F)(F)F)c1
PC-3
  GI50: 1 µM
OVCAR-3
  GI50: 1 µM
RXF 393
  GI50: 1 µM
[1]
  GI50: 1 µM
HOP-92
  GI50: 1 µM
CAKI-1
  GI50: 1 µM
T47D
  GI50: 1.8 µM
SNB-75
  GI50: 1 µM
TK-10
  GI50: 1 µM
COLO 205
  GI50: 1 µM
Steryl-sulfatase [4]
  IC50: 0.011 µM
MOLT-4
  GI50: 1 µM
SK-OV-3
  GI50: 1 µM
MDA-MB-468
  GI50: 2.7 µM
SF-295
  GI50: 1 µM
IGROV-1
  GI50: 1 µM
HL-60(TB)
  GI50: 1 µM
A498
  GI50: 1 µM
786-0
  GI50: 1 µM
[2]
  GI50: 1 µM
NCI-H460
  GI50: 1 µM
KM12
  GI50: 1 µM
SF-268
  GI50: 1 µM
LOX IMVI
  GI50: 1 µM
OVCAR-5
  GI50: 1 µM
MCF7
  GI50: 1.8 µM
BT-549
  GI50: 1.9 µM
ACHN
  GI50: 1 µM
SK-MEL-5
  GI50: 1 µM
MDA-MB-231
  GI50: 1.9 µM
U-251
  GI50: 1 µM
CCRF-CEM
  GI50: 1 µM
HT-29
  GI50: 1 µM
M14
  GI50: 1 µM
OVCAR-8
  GI50: 1 µM
SW-620
  GI50: 1 µM
NCI-H226
  GI50: 1 µM
UACC-62
  GI50: 1 µM
SF-539
  GI50: 1 µM
MDA-MB-435
  GI50: 1 µM
UACC-257
  GI50: 1 µM
SR
  GI50: 1 µM
A549
  GI50: 1 µM
SN12C
  GI50: 1 µM
NCI-H23
  GI50: 1 µM
HCC 2998
  GI50: 1 µM
RPMI-8226
  GI50: 1 µM
[3]
  GI50: 2.2 µM
SK-MEL-2
  GI50: 1 µM

## C[C@]12CC[C@@H]3c4ccc(O)c(Br)c4CC[C@H]3[C@@H]1CC[C@@H]2NS(=O)(=O)c1cccc(C(F)(F)F)c1
Steryl-sulfatase [4]
  IC50: 0.049 µM

## C[C@]12CC[C@@H]3c4ccc(O)c([N+](=O)[O-])c4CC[C@H]3[C@@H]1CC[C@@H]2NS(=O)(=O)c1ccc(-c2ccccc2)cc1
Steryl-sulfatase [5]
  Ki: 0.001 µM

— ChEMBL document CHEMBL3600382, “A-ring substituted 17β-arylsulfonamides of 17β-aminoestra-1,3,5(10)-trien-3-ol as highly potent reversible inhibitors of steroid sulfatase” (Bioorg Med Chem, 2015)
